Laboratory results taken from ChEMBL document CHEMBL1128400, “Synthesis of some 2-aryl-1,2,4-triazolo[1,5-c][1,3]benzoxazin-5-ones as tools to define the essential pharmacophoric descriptors of a benzodiazepine receptor ligand” (J Med Chem, 1995).

What was measured:
[1] = molecular target: T1, GABA-A receptor; anion channel (Bos taurus) (UniProt P10063+P08220+P20237+P08219+P10064+P22300); experiment: GABA ratio (where GABA ratio = IC50 (compound) / IC50 (compound + 10 uM GABA)).; assay type: protein-complex assay
Procedure, shortened: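 Ratio of IC50 for [3H]flunitrazepam displacement measured without GABA to IC50 measured with 10 μM GABA. Used as a rough in vitro gauge of intrinsic activity. Five independent experiments.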

[2] = Binding affinity at bovine Benzodiazepine receptor by [3H]flunitrazepam displacement.
Procedure, shortened: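 [3H]flunitrazepam displacement; IC50 from log-probit plots, converted to Ki. Run for compounds giving enough inhibition in a 10 μM screen.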

[3] = molecular target: T1, GABA-A receptor; anion channel (Bos taurus); experiment: Percentage inhibition of [3H]flunitrazepam binding to GABA-A benzodiazepine receptor of bovine brain membranes; assay type: cell membranes; conditions: concentration not given here
Procedure, shortened: (§1)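 Percent inhibition of [3H]flunitrazepam binding, with test compound at 10 μM. Ethanol used as solvent in one case.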

[4] = molecular target: T1, GABA-A receptor; anion channel (Bos taurus); experiment: inhibition of [3H]flunitrazepam binding to GABA-A benzodiazepine receptor of bovine brain membranes; assay type: cell membranes; conditions: concentration not given here
[5] = molecular target: T1, GABA-A receptor; anion channel (Bos taurus); experiment: Inhibition of [3H]flunitrazepam binding to GABA-A benzodiazepine receptor of bovine brain membranes at 10e-5 M; assay type: cell membranes; procedure, shortened: as §1

GR [1] | Ki [2] [nM] | inhibition [3] [%] | inhibition [4] [%] | inhibition [5] [%] | SMILES
0.84 | 27.9 | – | – | – | O=c1oc2ccccc2c2nc(-c3ccco3)nn12
– | – | 0 | – | – | O=c1oc2ccccc2c2nc(-c3ccc(Cl)cc3)nn12
1.2 | 125 | – | – | – | CCOC(=O)c1nc2c3cc(Cl)ccc3oc(=O)n2n1
– | – | – | 47 | – | O=c1oc2cc(Cl)ccc2c2nc(-c3ccccc3F)nn12
0.8 | 105 | – | – | – | O=c1oc2ccc(Cl)cc2c2nc(-c3ccoc3)nn12
0.76 | 42.2 | – | – | – | O=c1oc2ccc(Cl)cc2c2nc(-c3c(F)cccc3F)nn12
0.98 | 32.1 | – | – | – | O=c1oc2ccccc2c2nc(-c3cccs3)nn12
– | – | – | – | 45 | COc1ccc2c(c1)oc(=O)n1nc(-c3ccccc3F)nc21
1.02 | 211 | – | – | – | O=c1oc2ccc(Cl)cc2c2nc(-c3ccsc3)nn12
0.84 | 44.8 | – | – | – | Cc1ccc2oc(=O)n3nc(-c4ccccc4F)nc3c2c1
0.98 | 132 | – | – | – | O=c1oc2ccccc2c2nc(-c3ccccc3)nn12
– | – | – | 3 | – | O=c1oc2ccc(Cl)cc2c2nc(-c3ccc(Cl)cc3)nn12
1.13 | 43.7 | – | – | – | COc1ccc2oc(=O)n3nc(-c4ccccc4F)nc3c2c1
0.5 | 72.8 | – | – | – | COc1ccc(-c2nc3c4cc(Cl)ccc4oc(=O)n3n2)cc1
1.11 | 11.8 | – | – | – | O=c1oc2ccc(Cl)cc2c2nc(-c3cccc(F)c3F)nn12
0.78 | 568 | – | – | – | O=c1oc2ccc(Cl)cc2c2nc(-c3ccccc3)nn12
0.9 | 62.3 | – | – | – | O=c1oc2ccc(Cl)cc2c2nc(-c3ccco3)nn12
0.95 | 15.3 | – | – | – | O=c1oc2ccccc2c2nc(-c3ccccc3F)nn12
0.8 | 100 | – | – | – | O=c1oc2ccc(Cl)cc2c2nc(-c3cccs3)nn12
1.31 | 300 | – | – | – | COc1ccc(-c2nc3c4ccccc4oc(=O)n3n2)cc1
0.81 | 120 | – | – | – | CCOC(=O)c1nc2c3ccccc3oc(=O)n2n1
0.9 | 5.2 | – | – | – | O=c1oc2ccc(Cl)cc2c2nc(-c3ccccc3F)nn12
